Assay results taken from ChEMBL document CHEMBL1122132, “Synthesis, 470-MHz 1H NMR spectra, and activity of delactonized derivatives of the anticancer drug etoposide” (1982).

Legend:
Type in all cases: functional
L1210 [1] = test: In vitro cytotoxic activity tested in mouse leukemia L1210 cells at a dose of 5.0 ug/mL; conditions: read-out: Survival
Outline: (§1)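 Continuous mouse L1210 leukemia cell line exposed to 0.5, 5.0 or 50.0 μg/mL in a soft agar clonogenic assay. Colony survival is expressed as % of untreated control, with control set at 100.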

Mus musculus [2] = test: Percent increase in life span of mouse leukemia L1210 system at a dose of 60 mg/kg
L1210 [3] = test: In vitro cytotoxic activity tested in mouse leukemia L1210 cells at a dose of 50.0 ug/mL; conditions: read-out: Survival; outline: as §1
Mus musculus [4] = test: Percent increase in life span of mouse leukemia L1210 system at a dose of 30 mg/kg
Mus musculus [5] = test: Percent increase in life span of mouse leukemia L1210 system at a dose of 45 mg/kg
L1210 [6] = test: In vitro cytotoxic activity tested in mouse leukemia L1210 cells at a dose of 0.5 ug/mL; conditions: read-out: Survival; outline: as §1

Row | SMILES | viability at 5 µg/mL (L1210 [1]) | ILS at 60 mg/kg (Mus musculus [2]) | viability at 50 µg/mL (L1210 [3]) | ILS at 30 mg/kg (Mus musculus [4]) | ILS at 45 mg/kg (Mus musculus [5]) | viability at 0.5 µg/mL (L1210 [6])
1 | COc1cc([C@@H]2c3cc4c(cc3[C@@H](O[C@@H]3O[C@@H]5CO[C@@H](C)O[C@H]5[C@H](O)[C@H]3O)[C@@H](CO)[C@@H]2CO)OCO4)cc(OC)c1O | 221% | 5% | 43% | 0% | 0% | 
2 | COc1cc([C@@H]2c3cc4c(cc3[C@@H](O[C@@H]3O[C@@H]5CO[C@@H](C)O[C@H]5[C@H](O)[C@H]3O)[C@H]3COC[C@H]23)OCO4)cc(OC)c1O | 0% | 30% | 0% | 10% | 25% | 165%
3 | COc1cc([C@@H]2c3cc4c(cc3[C@@H](O[C@@H]3O[C@@H]5CO[C@@H](C)O[C@H]5[C@H](O)[C@H]3O)[C@H]3COC(=O)[C@H]23)OCO4)cc(OC)c1O [ETOPOSIDE] | 1% | 103% | 0% | 110% |  | 0%
